This test concerns the target Metabotropic glutamate receptor 4 (Rattus norvegicus) (UniProt P31423). In words: mGlu4 modulation of glutamate calcium response, selectivity assay for mGlu5 silent allosteric modulator project, cell-based, rat, CHO, Gqi5, Fluo4 calcium (AID 652204). To be noted: CHO rmGlu4/Gqi5, Fluo4 calcium mobilization, glutamate CRC. In a few lines: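 Test system: CHO cells expressing rat mGlu4 together with Gqi5. Also added: glutamate 9-point series up to 1 mM. Technique: Fluo4 calcium-dye fluorescence. Timing: 37 °C 60-min dye-loading, compound 20 s, glutamate 80 s.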
(Calcium assays in cells follow changes in intracellular calcium, usually with a dye or a luminescent sensor.)

Structures are written as SMILES. Calls of active or inactive are those of the source. The rule behind the calls is not given here.

Chain of Metabotropic glutamate receptor 4 (Rattus norvegicus) (P31423 whole entry, looked up): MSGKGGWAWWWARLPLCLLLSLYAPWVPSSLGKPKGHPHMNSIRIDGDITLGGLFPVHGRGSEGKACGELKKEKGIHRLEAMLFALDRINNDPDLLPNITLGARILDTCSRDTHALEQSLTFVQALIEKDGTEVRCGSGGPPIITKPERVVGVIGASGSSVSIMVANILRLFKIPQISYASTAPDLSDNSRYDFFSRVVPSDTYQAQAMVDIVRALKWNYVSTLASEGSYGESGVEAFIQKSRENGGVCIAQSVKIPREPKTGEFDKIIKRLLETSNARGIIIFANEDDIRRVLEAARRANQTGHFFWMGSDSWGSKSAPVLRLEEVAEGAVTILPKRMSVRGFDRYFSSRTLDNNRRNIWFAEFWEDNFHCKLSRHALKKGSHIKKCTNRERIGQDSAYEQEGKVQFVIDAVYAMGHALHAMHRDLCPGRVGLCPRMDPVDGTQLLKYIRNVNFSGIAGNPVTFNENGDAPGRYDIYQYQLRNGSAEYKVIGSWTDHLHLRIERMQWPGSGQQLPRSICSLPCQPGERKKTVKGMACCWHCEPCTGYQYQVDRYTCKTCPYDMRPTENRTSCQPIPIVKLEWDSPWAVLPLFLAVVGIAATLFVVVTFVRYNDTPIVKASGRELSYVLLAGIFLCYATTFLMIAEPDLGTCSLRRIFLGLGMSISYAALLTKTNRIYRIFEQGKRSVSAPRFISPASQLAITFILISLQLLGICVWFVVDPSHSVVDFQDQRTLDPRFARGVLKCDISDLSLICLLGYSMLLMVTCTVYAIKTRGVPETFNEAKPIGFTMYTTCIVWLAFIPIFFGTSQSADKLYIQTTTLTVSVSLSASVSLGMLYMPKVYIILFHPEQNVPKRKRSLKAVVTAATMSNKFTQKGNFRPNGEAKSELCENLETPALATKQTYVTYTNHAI

Consider `O=C(c1ccc(C#Cc2cccc(F)c2)cn1)N1CC2CC2C1` (configuration not stated), for which the “glutamate EC50 in presence of 10 uM compound” value was “inactive”. Besides, where the note is “measured here: glutamate EC50 fold shift, at 10 µM”, the fold shift came to 1.23.
